The source of these data is publication PMC3079198 (Journal of the American Chemical Society, 2011).

SMILES strings stand for the structures.

In assay [1] the test system is H1299 cells with deleted p53. Put plainly: Caspase-Glo 3/7 assay in H1299 cells. Type of assay: cell-based, human. The conditions noted are these: 20 μM, 24 h. The gist of the method: (§1)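 Human lung cancer cells, H460 (wild-type p53) and H1299 (p53 deleted), were exposed for 24 h to test compound at 20 μM. Controls were DMSO, a negative-control compound (20 μM) and a known MDM2 inhibitor as positive control (20 μM). Caspase 3/7 activity was then measured with the Caspase-Glo 3/7 assay kit.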

Assay [2] relates to H460 cells with wild type p53. In words: Caspase-Glo 3/7 assay in H460 cells. Type of assay: cell-based, human. The conditions noted are these: 20 μM, 24 h. The gist of the method:
as §1

`CC(C)(C)C[C@H]1N[C@@H](C(=O)NCCN2CCOCC2)[C@H](c2cccc(Cl)c2F)[C@@]12C(=O)Nc1cc(Cl)ccc12` [MI-63]: the “effect on caspase 3/7 activity” value in assay [1] was “no effect”. The “induction of caspase 3/7 activity” value in assay [2] is recorded as roughly 5 fold.
